Screens as filed in PubChem.
The sample as a whole holds a higher share of hits than the screen did.
KDM4C inh – inhibitors of GASC-1 (KDM4C) histone demethylase, primary screen, biochemical, single concentration HTS. GST-KDM4C 2-372, H3K9me3 peptide, LANCE TR-FRET. AID 720574, 2013. Lysine-specific demethylase 4C (Homo sapiens), Q9H3R0. 96,000 tested, 0.15% active. inhibition, % at 12.5 µM;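 active means mean replicate inhibition above about 25%, with at least 55% of replicates also reaching it, limit read from the data, passing the limit was not always enough; inconclusive means only one of those two conditions met; inactive means neither condition met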
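System – N-terminal GST-fused human GASC-1 (KDM4C) fragment, residues 2-372 · Input – enzyme final amount 10 nM · Technique – LANCE TR-FRET, Eu antibody, ULight-streptavidin, EDTA, ex 340 nm, em 618/671 nm · Medium – HEPES buffer, pH 7.5, plus ascorbate · Incubation – enzyme reaction 30 min, then detection 60 min, both room temperature · Reagent – H3K9me3 peptide with Fe(II)/2OG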
T cruzi growth-1 – T. cruzi intracellular proliferation inhibitors, primary screen, cell-based, beta-gal Tulahuen parasites, NIH3T3 host, luminescence. 77,000 tested, 5.9% active. inhibition, % at 8.34 µM. AID 624255, 2012. T. cruzi beta-gal in NIH3T3, GalScreen luminescence, 90 h;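 active means mean inhibition above about 93%, with at least 55% of replicates each passing it, limit read from the data, passing the limit was not always enough; inconclusive means only one of those two conditions holds; inactive means neither condition holds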
IDH1 R132H inh – inhibitors of IDH1 R132H reductase, primary screen, biochemical, plate reader, single point. Isocitrate dehydrogenase [NADP] cytoplasmic (Homo sapiens), O75874. diaphorase/resazurin fluorescence, 60 min. inhibition, % at 10 µM. 70,000 tested, 0.18% active; in the data active means inhibition above about 34%; inconclusive means no clear call, values can overlap the other calls; inactive means below about 11%;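 further: 0% = DMSO and 100% = no enzyme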
Target sequence (O75874 whole entry R132H): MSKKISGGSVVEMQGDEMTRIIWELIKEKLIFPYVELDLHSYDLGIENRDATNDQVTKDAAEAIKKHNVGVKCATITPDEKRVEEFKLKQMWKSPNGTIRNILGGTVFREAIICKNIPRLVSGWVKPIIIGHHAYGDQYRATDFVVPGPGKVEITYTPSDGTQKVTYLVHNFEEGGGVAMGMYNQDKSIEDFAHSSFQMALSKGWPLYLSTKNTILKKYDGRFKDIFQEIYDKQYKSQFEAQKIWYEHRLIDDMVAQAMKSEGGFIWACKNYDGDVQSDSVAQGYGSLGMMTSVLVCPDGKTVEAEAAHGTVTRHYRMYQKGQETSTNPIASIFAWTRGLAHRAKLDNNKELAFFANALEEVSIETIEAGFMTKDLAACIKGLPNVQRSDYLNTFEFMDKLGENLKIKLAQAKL
T cruzi growth-2 – T. cruzi intracellular proliferation inhibitors, confirmation, cell-based, NIH3T3 host, beta-gal parasite, luminescence, cherry-pick; shares compounds with T cruzi growth-1; T. cruzi beta-gal in NIH3T3, GalScreen luminescence, 90 h; inhibition, % at 8.35 µM; 5,600 tested, 72% active; AID 651739, 2012;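 active means mean replicate inhibition above about 95% and at least 55% of replicates individually reaching it, limit read from the data; inconclusive means only one of the two criteria is met; inactive means neither criterion is met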
T cruzi growth-3 – inhibitors of intracellular T. cruzi replication, confirmation, NIH3T3 host cells, beta-gal parasites, cherry-pick, set 2; shares compounds with T cruzi growth-1; T. cruzi beta-gal in NIH3T3, GalScreen luminescence, 90 h; inhibition, % at 2.09 µM; 5,600 tested, 21% active;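 active means mean inhibition above about 95%, with at least 55% of replicates also reaching it, limit read from the data; inconclusive means meets just one of the two conditions; inactive means meets neither condition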;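 further: plate controls were neutral control median for no effect and positive control median for full effect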
NIH3T3 tox – cytotoxicity in mouse NIH/3T3 fibroblasts, confirmation, cytotoxicity control for T. cruzi proliferation inhibitor project, cell-based, cherry-pick, single point; shares compounds with T cruzi growth-1; NIH/3T3 viability, CellTiter-Glo ATP luminescence, 90 h; cytotoxicity (signal decrease), % at 8.35 µM; 5,600 tested, 14% active;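 active means mean signal decrease across replicates above about 35% based on untreated-well scatter, with enough replicates individually passing, limit read from the data; inconclusive means no rule stated though some were filed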;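 further: 0% = median of neutral control wells and 100% = median of positive control wells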
NIH3T3 tox 2 – NIH/3T3 fibroblast cytotoxicity, confirmation, cytotoxicity control, cell-based, cherry-pick, single point, set 2; 5,600 tested, 56% active; inhibition, % at 24.9 µM; shares compounds with T cruzi growth-1; NIH/3T3 viability, CellTiter-Glo ATP luminescence, 90 h;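 active means mean loss of cell viability signal at or above a set limit, and enough replicates individually reaching it; inconclusive means meets only the mean limit or only the replicate share; inactive means meets neither condition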;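 further: 0% = median of neutral control wells and 100% = median of positive control wells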
An asterisk follows results filed as active; ! = not active in a repeat.

What do the screens show for `O=C(CCCOc1ccc(Cl)cc1Cl)Nc1ccccc1[N+](=O)[O-]`?
IDH1 R132H inh: 0

How did CO[C@H]1C[C@H](O[C@H]2[C@H](C)[C@@H](O[C@@H]3O[C@H](C)C[C@H](N(C)C)[C@@H]3OC(C)=O)[C@@H](C)C[C@]3(CO3)C(=O)[C@H](C)[C@@H](OC(C)=O)[C@@H](C)[C@@H](C)OC(=O)[C@@H]2C)O[C@@H](C)[C@@H]1OC(C)=O do in these assays?
IDH1 R132H inh: 0

How did CCCC#Cc1ccc2c(c1)O[C@@H](CN(C)Cc1ccccn1)[C@H](C)CN([C@H](C)CO)S2(=O)=O do in these assays?
KDM4C inh: 1; T cruzi growth-1: inconclusive; IDH1 R132H inh: -5; T cruzi growth-2: 97*; T cruzi growth-3: 28; NIH3T3 tox: 69*; NIH3T3 tox 2: 105*

What do the screens show for `C[C@@H]1CN([C@H](C)CO)S(=O)(=O)c2ccc(-c3ccncc3)cc2O[C@@H]1CN(C)C(=O)Nc1ccc(F)cc1`?
KDM4C inh: 0; T cruzi growth-1: 108*; T cruzi growth-2: 97*; T cruzi growth-3: 77; NIH3T3 tox: 11; NIH3T3 tox 2: 39*

How did CC(=O)c1ccc(NC(=O)CSc2nnc3c4ccccc4n(C)c3n2)cc1 do in these assays?
IDH1 R132H inh: 0

What do the screens show for `Cn1cnc(CCNC(=O)C[C@H]2CC[C@@H]3[C@H](COC[C@H](O)CN3C(=O)Nc3ccc(C(F)(F)F)cc3)O2)c1`?
KDM4C inh: 2; T cruzi growth-1: inconclusive; T cruzi growth-2: 84; T cruzi growth-3: -7; NIH3T3 tox: 6; NIH3T3 tox 2: 2

Results for CN1C(=O)c2cc(NC(=O)c3cnccn3)ccc2OC[C@@H]2O[C@H](CC(=O)N[C@H]3CCN(Cc4ccccc4)C3)CC[C@@H]21 ?
KDM4C inh: 0; T cruzi growth-1: 109*; T cruzi growth-2: 95*; T cruzi growth-3: inconclusive; NIH3T3 tox: -13; NIH3T3 tox 2: 2

What do the screens show for `N#C[C@@H]1[C@@H](c2ccc(C#Cc3ccccc3F)cc2)[C@H](CO)N1C(=O)C1CCCC1`?
KDM4C inh: -1

What do the screens show for `O=C(Nc1ccc(I)cc1C(=O)NCCN1CCOCC1)c1cccnc1`?
IDH1 R132H inh: 1

What do the screens show for `C[C@H](CO)N1C[C@H](C)[C@H](CN(C)Cc2ccc3c(c2)OCO3)Oc2ccc(NC(=O)NC3CCCCC3)cc2C1=O`?
KDM4C inh: -2; T cruzi growth-1: 100*; IDH1 R132H inh: -1; T cruzi growth-2: inconclusive; T cruzi growth-3: 97*; NIH3T3 tox: 28; NIH3T3 tox 2: 51*

What do the screens show for `COC(=O)c1cccc(NC(=O)COc2cc(C)ccc2C)c1`?
IDH1 R132H inh: 0

Results for CS(=O)(=O)N1CCN(c2ccccc2NC(=O)COc2ccc(Cl)cc2)CC1 ?
IDH1 R132H inh: 0

What do the screens show for `COc1ccc(CN(C)C[C@H]2OCCCC[C@@H](C)Oc3ccc(NS(=O)(=O)c4ccc(Cl)cc4)cc3C(=O)N([C@H](C)CO)C[C@H]2C)cc1`?
KDM4C inh: 0; T cruzi growth-1: 119*; T cruzi growth-2: 115*; T cruzi growth-3: 92; NIH3T3 tox: 34; NIH3T3 tox 2: 106*

Results for COCC#Cc1ccc([C@H]2[C@H]3CN(Cc4cccnc4)CCCCN3[C@H]2CO)cc1 ?
KDM4C inh: 0; T cruzi growth-1: 48

Results for CO[C@@H](CN(C)C(=O)Nc1ccc(Cl)cc1)[C@H](C)CN(Cc1ccccc1Cl)[C@H](C)CO ?
KDM4C inh: 0; T cruzi growth-1: 85; IDH1 R132H inh: 0

Results for Cc1ccc(-c2cnc3c(c2)C(=O)N([C@@H](C)CO)C[C@@H](C)[C@H](CN(C)CC2CCCCC2)O3)cc1 ?
KDM4C inh: 0; T cruzi growth-1: 110*; T cruzi growth-2: 95*; T cruzi growth-3: 40; NIH3T3 tox: 9; NIH3T3 tox 2: 104*

What do the screens show for `COCCNC(=O)[C@H]1[C@H](CO)[C@H]2Cn3c(ccc(-c4ccc(OC)cc4)c3=O)[C@@H]1N2C(=O)NC(C)C`?
KDM4C inh: -2; T cruzi growth-1: 100*; T cruzi growth-2: 18; T cruzi growth-3: -23; NIH3T3 tox: 14; NIH3T3 tox 2: 19

Results for Cc1ccc(NC(=O)Nc2ccc3c(c2)C(=O)N(C)[C@@H]2CC[C@@H](CC(=O)O)O[C@H]2CO3)cc1 ?
KDM4C inh: 0; T cruzi growth-1: -13

What do the screens show for `CCOc1ccc(C(C)C)cc1S(=O)(=O)n1c(C)nc2ccccc21`?
IDH1 R132H inh: 0

Results for COc1cccc(C#Cc2ccc3c(c2)O[C@H](CN(C)S(=O)(=O)c2ccccc2F)[C@H](C)CN([C@H](C)CO)S3(=O)=O)c1 ?
KDM4C inh: 5; T cruzi growth-1: 130*; IDH1 R132H inh: 0; T cruzi growth-2: 107*; T cruzi growth-3: 107*; NIH3T3 tox: 8; NIH3T3 tox 2: 38*!

Results for O=C(CSC1CC(=O)N(c2ccc(F)cc2)C1=O)Nc1ccc(Br)cc1 (stereo unspecified) ?
IDH1 R132H inh: 0

Results for COc1ccc(C(=O)Nc2sc3c(c2C(=O)Nc2cccc(OC)c2)CCC3)cc1 ?
IDH1 R132H inh: 0

Results for C[C@H](CO)N1C[C@H](C)[C@@H](CN(C)S(=O)(=O)c2ccc(F)cc2)Oc2ncc(C#CC3CCCCC3)cc2C1=O ?
KDM4C inh: 2; T cruzi growth-1: 86; IDH1 R132H inh: 0

What do the screens show for `Cn1c(SCC(=O)Nc2cc(Cl)cc(Cl)c2)nnc1-c1ccc(Cl)cc1`?
IDH1 R132H inh: 0

What do the screens show for `O=C(C[C@@H]1C[C@H]2c3cc(NC(=O)Nc4ccccc4F)ccc3O[C@H]2[C@H](CO)O1)NCc1ccc(Oc2ccccc2)cc1`?
KDM4C inh: 0; T cruzi growth-1: 106*; IDH1 R132H inh: 0; T cruzi growth-2: 92; T cruzi growth-3: 52; NIH3T3 tox: 22; NIH3T3 tox 2: 78*
